Measured values taken from ChEMBL document CHEMBL5661979, “Pharmacological inhibition of BMK1 suppresses tumor growth through promyelocytic leukemia protein” (Cancer Cell, 2010).
Active and inactive are the calls of the source. The rule behind the calls is not given here.

How the values were obtained:
[1] = target: Serine/threonine-protein kinase B-raf (Homo sapiens, UniProt P15056); assay: Inhibition of BRAF in human HeLa cells lysate pre incubated for 15 mins followed by ATP acyl phosphate probe addition and measured after 10 mins by LC-MS/MS analysis; assay type: subcellular
Procedure, shortened: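 KiNativ-type profiling in HeLa lysate (5 mg/mL total protein). Lysate preincubated 15 min with inhibitor at 50, 10, 2, 0.8 or 0 μM, then ATP or ADP acylphosphate probe added (5 μM final) for 10 min. Reaction stopped with urea and analysed by targeted MS, using up to four fragment ions per kinase peptide-probe conjugate. % inhibition calculated against untreated lysate. Duplicate reactions.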

[2] = target: T1, Serine/threonine-protein kinase ULK3 (Homo sapiens) (UniProt Q6PHR2); assay: Inhibition of ULK3 in human HeLa cells lysate at 2 uM pre incubated for 15 mins followed by ADP acyl phosphate probe addition and measured after 10 mins by LC-MS/MS analysis relative to control; assay type: subcellular; details: time 25.0 min
T1 sequence (whole entry): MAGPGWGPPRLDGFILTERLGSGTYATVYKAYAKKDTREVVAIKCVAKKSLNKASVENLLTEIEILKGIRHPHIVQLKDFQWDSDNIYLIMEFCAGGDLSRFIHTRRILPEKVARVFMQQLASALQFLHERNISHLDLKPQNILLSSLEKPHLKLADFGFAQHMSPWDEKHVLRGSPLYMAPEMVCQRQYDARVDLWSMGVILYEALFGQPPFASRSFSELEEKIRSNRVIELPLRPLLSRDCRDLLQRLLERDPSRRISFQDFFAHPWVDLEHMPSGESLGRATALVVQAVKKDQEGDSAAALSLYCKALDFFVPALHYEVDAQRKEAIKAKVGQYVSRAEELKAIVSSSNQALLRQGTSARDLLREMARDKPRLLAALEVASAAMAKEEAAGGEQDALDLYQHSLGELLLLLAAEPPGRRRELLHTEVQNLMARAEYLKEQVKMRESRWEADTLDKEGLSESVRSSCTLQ

[3] = target: Phosphatidylinositol 4-phosphate 3-kinase C2 domain-containing subunit beta (Homo sapiens, UniProt O00750); assay: Inhibition of PIK3C2B in human HeLa cells lysate at 50 uM pre incubated for 15 mins followed by ATP acyl phosphate probe addition and measured after 10 mins by LC-MS/MS analysis relative to control; assay type: subcellular; details: time 25.0 min
[4] = target: Ribosomal protein S6 kinase alpha-1 (Homo sapiens, UniProt Q15418); assay: Inhibition of RSK1 domain 2 in human HeLa cells lysate at 50 uM pre incubated for 15 mins followed by ATP acyl phosphate probe addition and measured after 10 mins by LC-MS/MS analysis relative to control; assay type: subcellular; details: time 25.0 min
[5] = target: Wee1-like protein kinase (Homo sapiens, UniProt P30291); assay: Inhibition of Wee1 in human HeLa cells lysate pre incubated for 15 mins followed by ATP acyl phosphate probe addition and measured after 10 mins by LC-MS/MS analysis; assay type: subcellular
[6] = target: T2, DNA-dependent protein kinase catalytic subunit (Homo sapiens, UniProt P78527); assay: Inhibition of PRKDC in human HeLa cells lysate at 50 uM pre incubated for 15 mins followed by ATP acyl phosphate probe addition and measured after 10 mins by LC-MS/MS analysis relative to control; assay type: subcellular; details: time 25.0 min
[7] = target: T2, DNA-dependent protein kinase catalytic subunit; assay: Inhibition of PRKDC in human HeLa cells lysate at 10 uM pre incubated for 15 mins followed by ADP acyl phosphate probe addition and measured after 10 mins by LC-MS/MS analysis relative to control; assay type: subcellular; details: time 25.0 min
[8] = target: p38 delta/gamma (Homo sapiens, UniProt O15264+P53778); assay: Inhibition of P38delta/gamma in human HeLa cells lysate pre incubated for 15 mins followed by ATP acyl phosphate probe addition and measured after 10 mins by LC-MS/MS analysis; assay type: subcellular
[9] = AUCinfinity in Sprague-Dawley rat at 2 mg/kg, po measured up to 8 hrs by LC-MS/MS analysis; assay type: ADME, organism-based; details: in vivo
Procedure, shortened: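 Sprague-Dawley rats given one intravenous dose or one oral dose of 2 mg/kg. Plasma drug concentrations were followed over time, with samples taken out to 8 hr after dosing. PK parameters (clearance, volume of distribution, half-life, oral bioavailability, Cmax) were calculated from these concentration–time data.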

[10] = target: Casein kinase I isoform alpha (Homo sapiens, UniProt P48729); assay: Inhibition of CK1alpha in human HeLa cells lysate at 10 uM pre incubated for 15 mins followed by ATP acyl phosphate probe addition and measured after 10 mins by LC-MS/MS analysis relative to control; assay type: subcellular; details: time 25.0 min
[11] = Toxicity in C57Bl/6 mouse assessed as distress effect at 50 mg/kg, ip for 14 days; assay type: organism-based; details: in vivo, 336 h, time 14 day
[12] = target: Epidermal growth factor receptor (Homo sapiens, UniProt P00533); assay: Inhibition of EGFR in human HeLa cells lysate pre incubated for 15 mins followed by ATP acyl phosphate probe addition and measured after 10 mins by LC-MS/MS analysis; assay type: subcellular
[13] = Inhibition of MAP3K2/MAP3K3 in human HeLa cells lysate at 10 uM pre incubated for 15 mins followed by ADP acyl phosphate probe addition and measured after 10 mins by LC-MS/MS analysis relative to control; details: 25 min, condition cancer
[14] = Inhibition of PCTAIRE2/3 in human HeLa cells lysate at 10 uM pre incubated for 15 mins followed by ADP acyl phosphate probe addition and measured after 10 mins by LC-MS/MS analysis relative to control; details: 25 min, condition cancer
[15] = Toxicity in C57Bl/6 mouse assessed as effect on locomotor activity at 50 mg/kg, ip for 14 days; assay type: organism-based; details: in vivo, 336 h, time 14 day
[16] = Inhibition of CDK5/PRKX/PRKY in human HeLa cells lysate pre incubated for 15 mins followed by ADP acyl phosphate probe addition and measured after 10 mins by LC-MS/MS analysis; assay type: subcellular
Procedure, shortened: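 KiNativ profiling in HeLa lysate (5 mg/mL total protein). Lysate incubated 15 min with inhibitor at 50, 10, 2, 0.8 or 0 μM. ATP or ADP acylphosphate probe then added (5 μM final) and reacted 10 min. Reaction stopped with urea and analysed by targeted MS, using up to four fragment ions per kinase peptide-probe conjugate. % inhibition taken against untreated lysate. Run in duplicate.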

[17] = tested on: Lewis lung carcinoma; assay: Antitumor activity against mouse LL2 cells allografted in C57Bl/6 mouse assessed as reduction tumor growth at 50 mg/kg, ip administered on day 7 post implantation measured after 17 days; assay type: functional, organism-based; details: time 10.0 day
Procedure, shortened: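 LL/2 cells (1×10^6, in DMEM) were injected s.c. into the right flank of 6-week-old C57Bl/6 mice on day 0. Dosing was 50 mg/kg i.p. twice daily, starting on day 1, 7 or 10 and continuing to day 17; controls received carrier. 6 mice per treated group. Tumors were measured every 2–3 days.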

[18] = target: Tyrosine-protein kinase Lyn (Homo sapiens, UniProt P07948); assay: Inhibition of LYN in human HeLa cells lysate at 2 uM pre incubated for 15 mins followed by ATP acyl phosphate probe addition and measured after 10 mins by LC-MS/MS analysis relative to control; assay type: subcellular; details: time 25.0 min
Tyrosine-protein kinase Lyn, sequence (P07948 2-512 limits assumed): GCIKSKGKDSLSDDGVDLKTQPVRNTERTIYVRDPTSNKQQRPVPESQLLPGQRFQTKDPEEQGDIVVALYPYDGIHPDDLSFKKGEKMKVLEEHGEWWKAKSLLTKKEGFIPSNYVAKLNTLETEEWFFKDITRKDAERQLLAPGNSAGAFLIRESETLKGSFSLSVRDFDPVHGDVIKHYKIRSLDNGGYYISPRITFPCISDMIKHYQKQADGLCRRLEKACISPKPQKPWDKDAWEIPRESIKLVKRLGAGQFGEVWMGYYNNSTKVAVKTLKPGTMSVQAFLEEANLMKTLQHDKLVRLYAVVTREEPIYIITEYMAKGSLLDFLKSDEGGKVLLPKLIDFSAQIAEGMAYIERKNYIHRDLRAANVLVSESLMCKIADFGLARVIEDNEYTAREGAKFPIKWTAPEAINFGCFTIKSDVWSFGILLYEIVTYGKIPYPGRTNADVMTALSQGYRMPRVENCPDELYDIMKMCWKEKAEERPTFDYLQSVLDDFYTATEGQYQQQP

T2 sequence (P78527 whole entry): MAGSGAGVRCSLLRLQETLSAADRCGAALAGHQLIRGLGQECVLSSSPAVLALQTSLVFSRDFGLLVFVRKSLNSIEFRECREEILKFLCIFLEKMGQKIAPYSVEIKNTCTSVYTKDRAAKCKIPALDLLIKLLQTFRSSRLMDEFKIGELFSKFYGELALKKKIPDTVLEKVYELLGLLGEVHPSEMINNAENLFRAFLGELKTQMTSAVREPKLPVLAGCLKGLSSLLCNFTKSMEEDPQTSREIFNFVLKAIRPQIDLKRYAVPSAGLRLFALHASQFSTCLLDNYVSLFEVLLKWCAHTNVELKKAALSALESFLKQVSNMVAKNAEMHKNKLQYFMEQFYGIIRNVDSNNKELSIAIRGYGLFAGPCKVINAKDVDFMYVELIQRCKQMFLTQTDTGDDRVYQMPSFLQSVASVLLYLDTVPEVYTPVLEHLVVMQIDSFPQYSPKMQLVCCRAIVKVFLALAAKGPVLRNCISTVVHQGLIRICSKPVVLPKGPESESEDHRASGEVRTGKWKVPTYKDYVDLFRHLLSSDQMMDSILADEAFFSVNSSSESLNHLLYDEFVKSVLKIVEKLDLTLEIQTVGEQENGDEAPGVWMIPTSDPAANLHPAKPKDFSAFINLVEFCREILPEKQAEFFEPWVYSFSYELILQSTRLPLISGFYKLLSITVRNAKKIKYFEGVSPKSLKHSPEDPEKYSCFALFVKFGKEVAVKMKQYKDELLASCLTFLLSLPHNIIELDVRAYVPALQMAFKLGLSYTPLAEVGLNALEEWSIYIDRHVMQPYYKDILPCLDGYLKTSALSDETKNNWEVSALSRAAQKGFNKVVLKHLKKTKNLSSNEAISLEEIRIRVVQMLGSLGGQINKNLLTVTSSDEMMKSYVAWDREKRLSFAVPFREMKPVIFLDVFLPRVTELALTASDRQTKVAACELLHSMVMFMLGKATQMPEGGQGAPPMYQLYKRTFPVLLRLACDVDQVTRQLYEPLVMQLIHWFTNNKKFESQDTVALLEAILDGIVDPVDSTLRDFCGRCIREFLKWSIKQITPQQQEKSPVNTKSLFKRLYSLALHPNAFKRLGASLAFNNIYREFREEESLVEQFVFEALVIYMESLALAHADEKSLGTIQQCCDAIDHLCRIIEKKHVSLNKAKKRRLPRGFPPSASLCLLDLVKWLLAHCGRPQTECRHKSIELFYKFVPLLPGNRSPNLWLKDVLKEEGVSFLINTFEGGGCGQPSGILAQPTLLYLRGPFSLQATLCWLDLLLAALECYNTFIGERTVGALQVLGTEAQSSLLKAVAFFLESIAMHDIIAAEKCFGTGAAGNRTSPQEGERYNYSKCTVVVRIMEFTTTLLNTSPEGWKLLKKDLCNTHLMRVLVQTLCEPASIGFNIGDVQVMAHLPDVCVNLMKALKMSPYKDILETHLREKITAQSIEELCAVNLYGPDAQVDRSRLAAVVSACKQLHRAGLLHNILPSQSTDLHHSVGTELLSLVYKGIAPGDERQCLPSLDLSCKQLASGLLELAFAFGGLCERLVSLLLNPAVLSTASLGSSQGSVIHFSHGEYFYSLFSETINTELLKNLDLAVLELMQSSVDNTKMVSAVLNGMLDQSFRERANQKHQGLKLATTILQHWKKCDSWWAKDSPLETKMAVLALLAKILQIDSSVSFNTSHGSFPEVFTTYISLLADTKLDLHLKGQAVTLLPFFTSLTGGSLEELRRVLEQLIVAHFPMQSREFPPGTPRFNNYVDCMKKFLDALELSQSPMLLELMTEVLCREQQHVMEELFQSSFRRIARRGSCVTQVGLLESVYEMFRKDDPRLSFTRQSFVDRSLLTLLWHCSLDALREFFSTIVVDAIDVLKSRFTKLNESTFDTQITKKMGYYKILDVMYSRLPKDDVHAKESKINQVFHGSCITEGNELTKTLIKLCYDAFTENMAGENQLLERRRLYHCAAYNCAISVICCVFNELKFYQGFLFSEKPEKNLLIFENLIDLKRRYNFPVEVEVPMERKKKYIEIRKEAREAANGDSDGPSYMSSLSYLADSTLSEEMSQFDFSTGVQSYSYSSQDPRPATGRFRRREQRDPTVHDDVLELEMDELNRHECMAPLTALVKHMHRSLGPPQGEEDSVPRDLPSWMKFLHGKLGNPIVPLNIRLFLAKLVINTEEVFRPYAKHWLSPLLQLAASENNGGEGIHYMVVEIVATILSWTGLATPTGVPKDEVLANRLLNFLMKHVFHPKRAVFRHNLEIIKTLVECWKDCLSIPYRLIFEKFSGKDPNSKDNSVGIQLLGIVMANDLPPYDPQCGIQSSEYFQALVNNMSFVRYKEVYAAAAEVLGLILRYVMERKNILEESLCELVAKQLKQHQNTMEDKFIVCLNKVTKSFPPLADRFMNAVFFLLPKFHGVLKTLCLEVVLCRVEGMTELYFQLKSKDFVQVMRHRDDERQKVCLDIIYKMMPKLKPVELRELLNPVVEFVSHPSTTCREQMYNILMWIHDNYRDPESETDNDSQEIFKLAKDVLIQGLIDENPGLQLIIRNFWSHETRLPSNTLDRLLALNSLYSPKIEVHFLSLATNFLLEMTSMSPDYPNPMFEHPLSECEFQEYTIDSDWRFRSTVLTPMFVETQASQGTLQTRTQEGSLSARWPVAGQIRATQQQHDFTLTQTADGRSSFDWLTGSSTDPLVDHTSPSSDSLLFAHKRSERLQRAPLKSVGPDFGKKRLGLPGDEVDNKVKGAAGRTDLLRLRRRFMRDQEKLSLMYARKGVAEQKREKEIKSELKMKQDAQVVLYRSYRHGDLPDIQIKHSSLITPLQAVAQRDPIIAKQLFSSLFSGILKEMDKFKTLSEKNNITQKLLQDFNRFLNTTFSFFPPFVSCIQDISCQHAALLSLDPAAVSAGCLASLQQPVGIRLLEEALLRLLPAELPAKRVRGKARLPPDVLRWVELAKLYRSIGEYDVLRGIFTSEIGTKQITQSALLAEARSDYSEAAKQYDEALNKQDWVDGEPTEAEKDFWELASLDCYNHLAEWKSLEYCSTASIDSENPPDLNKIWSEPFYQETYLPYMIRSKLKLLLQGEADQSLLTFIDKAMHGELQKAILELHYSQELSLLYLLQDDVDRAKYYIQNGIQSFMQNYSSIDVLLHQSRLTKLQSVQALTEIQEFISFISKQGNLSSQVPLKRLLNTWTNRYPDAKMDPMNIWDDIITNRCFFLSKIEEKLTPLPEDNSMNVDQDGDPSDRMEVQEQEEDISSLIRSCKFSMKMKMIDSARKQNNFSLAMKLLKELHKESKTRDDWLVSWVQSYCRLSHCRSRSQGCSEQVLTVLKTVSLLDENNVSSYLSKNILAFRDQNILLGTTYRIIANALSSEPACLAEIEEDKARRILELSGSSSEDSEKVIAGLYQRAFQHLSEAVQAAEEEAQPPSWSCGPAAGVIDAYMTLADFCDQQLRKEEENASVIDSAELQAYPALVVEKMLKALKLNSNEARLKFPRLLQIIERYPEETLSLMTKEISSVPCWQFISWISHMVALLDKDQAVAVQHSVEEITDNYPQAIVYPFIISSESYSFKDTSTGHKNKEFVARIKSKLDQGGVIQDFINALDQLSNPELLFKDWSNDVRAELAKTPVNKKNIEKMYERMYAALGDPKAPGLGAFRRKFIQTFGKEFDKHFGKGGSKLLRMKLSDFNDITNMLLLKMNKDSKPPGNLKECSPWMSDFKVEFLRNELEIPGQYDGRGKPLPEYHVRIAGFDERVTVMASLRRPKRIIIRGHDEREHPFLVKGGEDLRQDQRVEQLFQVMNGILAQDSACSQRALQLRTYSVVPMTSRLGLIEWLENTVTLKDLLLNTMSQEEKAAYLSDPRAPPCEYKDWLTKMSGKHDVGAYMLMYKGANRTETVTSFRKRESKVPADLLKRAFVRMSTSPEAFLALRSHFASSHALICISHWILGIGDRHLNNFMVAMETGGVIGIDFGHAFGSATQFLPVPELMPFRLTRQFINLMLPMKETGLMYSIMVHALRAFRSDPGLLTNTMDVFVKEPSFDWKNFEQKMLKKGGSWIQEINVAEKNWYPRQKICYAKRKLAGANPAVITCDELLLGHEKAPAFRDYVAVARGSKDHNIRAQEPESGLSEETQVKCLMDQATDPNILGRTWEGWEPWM
Casein kinase I isoform alpha, sequence (P48729 2-337 limits assumed): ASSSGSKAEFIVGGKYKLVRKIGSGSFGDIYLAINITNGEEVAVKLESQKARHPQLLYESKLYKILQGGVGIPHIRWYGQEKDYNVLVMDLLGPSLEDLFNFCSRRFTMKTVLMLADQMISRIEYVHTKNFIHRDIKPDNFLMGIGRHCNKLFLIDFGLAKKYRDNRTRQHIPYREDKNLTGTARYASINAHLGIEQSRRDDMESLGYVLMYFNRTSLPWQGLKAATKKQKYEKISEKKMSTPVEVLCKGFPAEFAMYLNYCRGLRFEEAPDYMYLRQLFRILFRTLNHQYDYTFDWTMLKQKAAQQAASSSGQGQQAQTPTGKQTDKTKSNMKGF

CCOc1cc(N2CCC(O)CC2)ccc1Nc1ncc2c(n1)N(C)c1ccccc1C(=O)N2C
IC50 [1]: > 50 µM | inhibition [2]: 18.8% | inhibition [3]: 46.3% | inhibition [4]: 73.1% | IC50 [5]: > 50 µM | inhibition [6]: -3.7% | inhibition [7]: -4.8% | IC50 [8]: > 50 µM | AUC(0-inf) [9]: 1.9 µM·h | inhibition [10]: -7.9% | Activity [11]: Non-Toxic | IC50 [12]: > 50 µM | inhibition at 10 µM [13]: -18.3% | inhibition at 10 µM [14]: -4.4% | Activity [15]: Non-Toxic | IC50 [16]: > 50 µM | Activity [17]: Active | inhibition [18]: -6.3%
